According to ChEMBL document CHEMBL2057171, “Arylstibonic acids are potent and isoform-selective inhibitors of Cdc25a and Cdc25b phosphatases” (Bioorg Med Chem, 2012):
Activity calls are given as the source filed them. The calls are words filed in the database; no cut-off is given here.

Columns and labels:
[1] = biological target: Receptor-type tyrosine-protein phosphatase beta (Homo sapiens) (UniProt P23467); assay: Inhibition of PTP-beta receptor using p-NPP as substrate at 5 uM by colorimetric analysis
Sequence of Receptor-type tyrosine-protein phosphatase beta (Homo sapiens) (P23467 whole entry, looked up): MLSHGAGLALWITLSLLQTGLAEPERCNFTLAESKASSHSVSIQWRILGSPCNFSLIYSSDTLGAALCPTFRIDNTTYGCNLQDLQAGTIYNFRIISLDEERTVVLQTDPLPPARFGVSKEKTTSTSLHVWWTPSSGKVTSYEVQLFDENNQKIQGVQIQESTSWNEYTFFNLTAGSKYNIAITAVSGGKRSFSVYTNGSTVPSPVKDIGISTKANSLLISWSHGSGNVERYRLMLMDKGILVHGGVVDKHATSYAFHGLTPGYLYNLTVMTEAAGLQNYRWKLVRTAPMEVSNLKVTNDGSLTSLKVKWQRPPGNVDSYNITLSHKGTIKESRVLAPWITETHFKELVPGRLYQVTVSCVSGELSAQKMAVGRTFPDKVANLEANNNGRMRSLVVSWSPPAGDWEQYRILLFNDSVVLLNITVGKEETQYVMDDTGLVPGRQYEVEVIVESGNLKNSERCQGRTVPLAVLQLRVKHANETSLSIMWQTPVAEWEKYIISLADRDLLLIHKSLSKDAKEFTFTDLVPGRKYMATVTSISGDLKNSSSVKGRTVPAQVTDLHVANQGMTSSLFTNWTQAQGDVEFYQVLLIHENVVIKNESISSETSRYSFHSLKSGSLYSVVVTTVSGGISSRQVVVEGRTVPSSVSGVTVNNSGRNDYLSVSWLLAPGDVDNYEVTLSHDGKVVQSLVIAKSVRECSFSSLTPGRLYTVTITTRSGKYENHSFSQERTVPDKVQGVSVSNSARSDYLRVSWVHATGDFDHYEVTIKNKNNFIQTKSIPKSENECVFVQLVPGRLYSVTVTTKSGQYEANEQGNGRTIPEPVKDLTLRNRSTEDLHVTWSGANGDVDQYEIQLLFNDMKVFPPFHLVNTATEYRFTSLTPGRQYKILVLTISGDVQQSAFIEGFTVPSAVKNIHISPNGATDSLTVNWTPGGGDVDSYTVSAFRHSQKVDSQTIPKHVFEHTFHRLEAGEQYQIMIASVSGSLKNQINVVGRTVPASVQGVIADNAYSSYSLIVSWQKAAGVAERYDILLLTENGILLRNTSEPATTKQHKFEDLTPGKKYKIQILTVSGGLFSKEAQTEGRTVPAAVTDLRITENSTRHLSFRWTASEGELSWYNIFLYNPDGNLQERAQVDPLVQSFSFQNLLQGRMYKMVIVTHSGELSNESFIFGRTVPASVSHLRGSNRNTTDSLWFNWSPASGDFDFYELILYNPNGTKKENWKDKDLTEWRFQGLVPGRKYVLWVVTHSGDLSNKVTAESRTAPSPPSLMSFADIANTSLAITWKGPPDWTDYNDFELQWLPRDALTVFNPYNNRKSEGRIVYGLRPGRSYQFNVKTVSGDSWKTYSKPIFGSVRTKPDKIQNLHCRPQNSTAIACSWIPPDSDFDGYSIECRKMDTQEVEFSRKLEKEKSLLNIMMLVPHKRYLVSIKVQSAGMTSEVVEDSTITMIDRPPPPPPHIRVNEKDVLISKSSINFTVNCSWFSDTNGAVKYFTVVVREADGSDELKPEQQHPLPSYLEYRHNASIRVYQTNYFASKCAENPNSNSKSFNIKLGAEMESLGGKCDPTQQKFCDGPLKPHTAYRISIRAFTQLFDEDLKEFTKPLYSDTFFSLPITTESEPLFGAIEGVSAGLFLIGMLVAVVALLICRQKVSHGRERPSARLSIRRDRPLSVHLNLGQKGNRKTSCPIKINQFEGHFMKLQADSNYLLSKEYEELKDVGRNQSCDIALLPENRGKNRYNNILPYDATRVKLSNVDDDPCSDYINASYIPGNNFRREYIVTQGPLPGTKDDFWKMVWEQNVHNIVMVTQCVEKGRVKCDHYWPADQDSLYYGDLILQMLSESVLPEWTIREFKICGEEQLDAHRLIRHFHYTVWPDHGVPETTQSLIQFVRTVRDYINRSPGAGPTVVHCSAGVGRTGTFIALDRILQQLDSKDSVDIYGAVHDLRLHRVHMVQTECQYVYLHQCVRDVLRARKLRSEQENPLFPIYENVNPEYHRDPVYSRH
Method in brief: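 Purchased PTP-β assayed with 1 mM p-NPP (near KM) in 25 mM Hepes pH 7.4, 50 mM NaCl, 5 mM DTT; arylstibonate fixed at 5 µM. The reaction was started by adding p-NPP in water, and p-nitrophenol release was read at 405 nm. Reported as % inhibition from triplicates, with standard error.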

Rattus norvegicus = organism: Rattus norvegicus; assay: Inhibition of rat GST-tagged synaptojanin SAC1 domain expressed in Escherichia coli XL-1 blue using I(1,4,5))P3 as substrate at 5 uM by malachite green assay
Method in brief: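 GST-synaptojanin was expressed in E. coli XL-1 blue (1 mM IPTG, 18°C, 24 h) and purified on glutathione sepharose. Substrate: 50 µM PI(4)P in octylglucoside mixed micelles for synaptojanin; 50 µM I(1,4,5)P3 for SAC1. Assay ran at 37°C in 100 mM Tris pH 7.4, 4 mM MgCl2 with 5 µM compound. Malachite green stopped the reaction, colour developed 10 min, and absorbance was read at 625 nm. Heat-denatured enzyme served as blank. Triplicates.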

[2] = biological target: M-phase inducer phosphatase 2 (Homo sapiens) (UniProt P30305); assay: Mixed-type inhibition of N-terminal His-tagged Cdc25b catalytic domain expressed in Escherichia coli BL21(DE3) using 3-O-Methylfluorescein phosphate as substrate by Michaelis-Menten plot analysis
Sequence of M-phase inducer phosphatase 2 (Homo sapiens) (P30305 whole entry, the tested form may be a part): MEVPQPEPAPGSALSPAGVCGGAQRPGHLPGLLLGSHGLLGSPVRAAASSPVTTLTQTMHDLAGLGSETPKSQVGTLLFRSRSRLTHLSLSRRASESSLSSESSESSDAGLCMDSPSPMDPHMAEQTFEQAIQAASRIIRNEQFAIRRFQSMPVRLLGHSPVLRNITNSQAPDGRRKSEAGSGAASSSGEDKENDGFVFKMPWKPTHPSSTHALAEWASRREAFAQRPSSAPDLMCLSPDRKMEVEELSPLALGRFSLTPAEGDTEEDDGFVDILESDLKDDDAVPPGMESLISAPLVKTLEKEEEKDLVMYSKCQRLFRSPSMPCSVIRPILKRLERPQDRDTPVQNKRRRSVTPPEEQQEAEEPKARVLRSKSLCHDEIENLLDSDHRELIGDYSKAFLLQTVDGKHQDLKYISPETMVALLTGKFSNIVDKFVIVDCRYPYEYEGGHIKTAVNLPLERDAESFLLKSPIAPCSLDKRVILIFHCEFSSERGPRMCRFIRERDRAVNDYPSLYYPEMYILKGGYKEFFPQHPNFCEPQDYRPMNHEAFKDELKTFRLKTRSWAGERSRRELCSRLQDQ
Method in brief: (§1)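 Steady-state kinetics of the Cdc25a and Cdc25b catalytic domains with varying OMFP and several arylstibonate concentrations. Run at 20 °C in 100 mM Tris pH 7.4 with 2 mM DTT, after a 10 min RT enzyme–inhibitor preincubation. Fluorescence read at ex 485/em 525 nm. Michaelis–Menten plots give apparent Km and Vmax; secondary plots give Ki.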

[3] = biological target: M-phase inducer phosphatase 2 (Homo sapiens) (UniProt P30305); assay: Reversible inhibition of N-terminal His-tagged Cdc25b catalytic domain expressed in Escherichia coli BL21(DE3) using 3-O-Methylfluorescein phosphate as substrate at 4 times IC50 by 10-fold dilution method
Method in brief: (§2)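 Reversibility test by dilution. Cdc25a or Cdc25b is preincubated with arylstibonate, then diluted 10-fold in reaction buffer (100 mM Tris pH 7.4, 2 mM DTT). Activity is then measured in the OMFP fluorescence assay (ex 485/em 525 nm, 20 °C) and expressed as % of the uninhibited reaction.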

[4] = biological target: M-phase inducer phosphatase 1 (Homo sapiens) (UniProt P30304); assay: Reversible inhibition of N-terminal His-tagged Cdc25a catalytic domain expressed in Escherichia coli BL21(DE3) using 3-O-Methylfluorescein phosphate as substrate at 4 times IC50 by 10-fold dilution method; method in brief: as §2
Sequence of M-phase inducer phosphatase 1 (Homo sapiens) (P30304 whole entry, the tested form may be a part): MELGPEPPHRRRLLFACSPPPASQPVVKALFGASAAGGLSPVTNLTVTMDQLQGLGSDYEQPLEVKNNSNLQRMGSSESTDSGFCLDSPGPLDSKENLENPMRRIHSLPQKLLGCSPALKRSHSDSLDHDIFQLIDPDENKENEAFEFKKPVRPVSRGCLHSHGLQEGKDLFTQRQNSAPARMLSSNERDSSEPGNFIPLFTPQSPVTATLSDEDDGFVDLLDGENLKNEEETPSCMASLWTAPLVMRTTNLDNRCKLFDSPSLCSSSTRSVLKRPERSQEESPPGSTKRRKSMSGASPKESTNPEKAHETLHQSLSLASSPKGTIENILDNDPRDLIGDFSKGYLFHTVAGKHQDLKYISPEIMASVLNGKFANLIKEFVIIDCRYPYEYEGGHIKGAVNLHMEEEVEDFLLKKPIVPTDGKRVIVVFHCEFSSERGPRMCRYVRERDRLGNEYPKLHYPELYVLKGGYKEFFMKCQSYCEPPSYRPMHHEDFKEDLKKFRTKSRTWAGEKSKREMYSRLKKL

[5] = biological target: M-phase inducer phosphatase 1 (Homo sapiens) (UniProt P30304); assay: Mixed-type inhibition of N-terminal His-tagged Cdc25a catalytic domain expressed in Escherichia coli BL21(DE3) using 3-O-Methylfluorescein phosphate as substrate by Michaelis-Menten plot analysis; method in brief: as §1

| Substance | inhibition [1] | inhibition (Rattus norvegicus) | inhibition [2] | inhibition [3] | inhibition [4] | inhibition [5] |
| --- | --- | --- | --- | --- | --- | --- |
| 2-(3-stibonobenzyl)malonic acid | > 90% | > 40% |  |  |  |  |
| 2-(3-stibonophenoxy)acetic acid | > 90% | > 40% |  |  |  |  |
| 2-(4-stibonobenzyl)malonic acid | 67% | < 40% |  |  |  |  |
| 2-nitro-4-stibonobenzoic acid | > 90% | > 40% |  |  |  |  |
| 2-nitrophenylstibonic acid | > 90% | > 40% |  |  |  |  |
| 3-(3-ethoxy-2-(ethoxycarbonyl)-3-oxopropyl)phenylstibonic acid | inactive | < 40% |  |  |  |  |
| 3-(3-stibonophenyl)propanoic acid | > 90% | > 40% | Active | Active | Active | Active |
| 3-(methoxycarbonyl)phenylstibonic acid | inactive | < 40% |  |  |  |  |
| 3-nitrophenylstibonic acid | 50% | < 40% |  |  |  |  |
| 3-stibonobenzoic acid | 78% | < 40% |  |  |  |  |
| 4-(2-ethoxy-2-oxoethyl)phenylstibonic acid | > 90% | > 40% |  |  |  |  |
| 4-((4-hydroxyphenyl)diazenyl)phenylstibonic acid | > 90% | > 40% |  |  |  |  |
| 4-benzamidophenylstibonic acid | > 90% | > 40% |  |  |  |  |
| 4-hydroxyphenylstibonic acid | inactive | < 40% |  |  |  |  |
| 4-iodophenylstibonic acid | > 90% | > 40% |  |  |  |  |
| 4-stibonobenzoic acid | 72% | < 40% |  |  |  |  |
| 4-stibonophthalic acid | 51% | < 40% |  |  |  |  |
| (E)-3-(3-stibonophenyl)acrylic acid | > 90% | > 40% | Active | Active | Active | Active |
| PHENYLSTIBONIC ACID | inactive | < 40% |  |  |  |  |
